An excerpt weighted towards active compounds, which were near 1.9% of everything screened.
proCasp7 act – counter-screen: procaspase-7 (human) activation | activation, % at 8.5 µM | P55210 | recombinant procaspase-7, Ac-DEVD-pNA absorbance 405 nm; D23A/D198A/D206A triple mutant, cannot self-cleave; scale: DMSO 0, 5 µM enzyme 100 | actives 0.093% (n = 330,000);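 active = percent activation above the screen-wide mean plus 3 SD, cut at about 25% in these data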
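signal = Epi-absorbance of released pNA at 405 nm, two timepoints | assay system = Uncleavable procaspase-7 mutant enzyme | reagent = Ac-DEVD-pNA substrate, 400 µM as added | times = 1 h enzyme–compound preincubation and 2 h substrate reaction, both 25 °C | benchmarks = low DMSO alone, high DMSO plus 5 µM PC-7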
UBC13 polyUb – inhibitors of human UBC13 polyubiquitin chain formation; inhibition, % at 20 µM; P61088; AID 485273; TR-FRET; actives 0.47% (n = 330,000); in the data active = inhibition above about 45%, passing the limit was not always enough
procasp3 activ – activators of human procaspase-3; P42574; recombinant procaspase-3 D3A, Ac-DEVD-pNA absorbance 405 nm; activation, % at 8.5 µM; actives 0.11% (n = 330,000); AID 463141;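 active = activation above the mean of all tested compounds plus 3 SD, cut at about 21% in these data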
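Technique: 405 nm absorbance of p-nitroaniline, reads at 0 and 120 min; Test system: Procaspase-3 D3A mutant; Incubation: 1 h enzyme-compound preincubation, then 2 h substrate reaction, 25 °C; Repeats: singlicate, each compound tested once; Benchmarks: low control DMSO wells, high control DMSO plus 5 µM PC-3 D3A.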
IDE cell activ – IDE (human) activation, cell-based; P14735; HEK cells, FAbeta-B cleavage, fluorescence polarization; 0% vehicle, 100% cell-free pure enzyme wells; activation, % at 5.96 µM; actives 0.073% (n = 340,000);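 active = activation above the mean of all tested compounds plus 3 SD, set per screening campaign, cut at about 17% in these data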
Target sequence (P14735 whole entry, looked up): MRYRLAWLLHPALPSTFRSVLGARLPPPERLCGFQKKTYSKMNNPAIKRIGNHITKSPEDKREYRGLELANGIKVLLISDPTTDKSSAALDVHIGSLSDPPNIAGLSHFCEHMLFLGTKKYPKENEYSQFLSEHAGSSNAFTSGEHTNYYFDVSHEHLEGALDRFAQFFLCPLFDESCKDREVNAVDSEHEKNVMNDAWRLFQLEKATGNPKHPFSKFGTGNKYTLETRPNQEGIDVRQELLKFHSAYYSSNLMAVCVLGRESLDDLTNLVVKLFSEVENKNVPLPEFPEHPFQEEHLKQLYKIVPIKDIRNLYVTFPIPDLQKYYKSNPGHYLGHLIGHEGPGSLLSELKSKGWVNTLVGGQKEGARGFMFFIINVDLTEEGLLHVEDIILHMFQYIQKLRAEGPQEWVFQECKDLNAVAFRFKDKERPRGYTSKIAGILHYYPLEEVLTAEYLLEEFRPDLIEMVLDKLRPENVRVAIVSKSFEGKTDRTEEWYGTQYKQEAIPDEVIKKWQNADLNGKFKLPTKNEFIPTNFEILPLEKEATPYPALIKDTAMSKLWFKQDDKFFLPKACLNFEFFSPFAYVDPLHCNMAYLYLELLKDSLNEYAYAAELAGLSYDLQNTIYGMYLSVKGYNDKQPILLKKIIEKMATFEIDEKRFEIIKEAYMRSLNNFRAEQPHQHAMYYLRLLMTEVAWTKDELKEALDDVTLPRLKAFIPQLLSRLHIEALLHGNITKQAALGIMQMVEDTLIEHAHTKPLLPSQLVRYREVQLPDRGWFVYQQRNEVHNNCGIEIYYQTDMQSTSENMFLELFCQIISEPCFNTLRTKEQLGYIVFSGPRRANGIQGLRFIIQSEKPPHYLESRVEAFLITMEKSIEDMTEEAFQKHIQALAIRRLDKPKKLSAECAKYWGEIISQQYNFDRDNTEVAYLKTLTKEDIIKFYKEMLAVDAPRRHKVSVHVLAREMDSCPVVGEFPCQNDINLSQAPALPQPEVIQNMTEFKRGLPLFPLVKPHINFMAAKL
IDE cell inh – cellular human IDE inhibition; P14735; HEK cells, FAbetaB cleavage, fluorescence polarization; inhibition, % at 5.59 µM; actives 0.41% (n = 320,000);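 active = percent inhibition above the average of all tested compounds plus 3 SD, set per screening campaign, cut at about 16% in these data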;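 also: IDE supplied by intact live HEK cells; FP after avidin binding of uncleaved biotin substrate so inhibition keeps polarization high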
PHOSPHO1 block – blocks human PHOSPHO1 phosphatase activity; Q8TCT1; recombinant PHOSPHO1, absorbance phosphatase assay; inhibition, % at 13.3 µM; actives 1.1% (n = 290,000); AID 1565; in the data active = inhibition above about 60%
Large screens that a line does not name were inactive.

CC(=O)Nc1cccc(NC(=O)Nc2ccc(C(C)=O)cc2)c1	none
O=C(COc1ccc(Cl)cc1)NN=C1CCCCCCC1	none
O=C(CN1CCN(CN2C(=O)NC3(CCCCCC3)C2=O)CC1)Nc1ccc(F)cc1	IDE cell activ 19 (no result: PHOSPHO1 block)
COc1ccccc1CNC(=O)C1CCC(CNS(=O)(=O)c2ccc(F)cc2)CC1 (stereo unspecified)	none (no result: PHOSPHO1 block)
Cc1cc(C(=O)CSc2nnc(NCc3ccccc3)s2)c(C)n1C	PHOSPHO1 block 91
CC(C)Cn1nc(C(=O)NCc2ccccc2CN2CCCC2)c2ccccc2c1=O	none (no result: PHOSPHO1 block)
CC1CCN(C(=O)CN2C(=O)NC(c3ccccc3)(c3ccccc3)C2=O)CC1	none (no result: PHOSPHO1 block)
O=C(CN1CCN(Cc2ccccc2)CC1)c1c[nH]c2ccccc12	PHOSPHO1 block 80
O=C(CSc1nccc(=O)[nH]1)NCc1ccco1	none
COc1cccc(Nc2nc(-c3sc(NC(=O)CC(C)C)nc3C)cs2)c1	PHOSPHO1 block 104
Nn1c(SCC(=O)NCCN2C(=O)CSC2=O)nnc1-c1ccc(OC(F)F)cc1	none (no result: PHOSPHO1 block)
Clc1ncccc1-c1nc2ccccc2s1	PHOSPHO1 block 61
CN(C)c1ccc(N=c2sc3ccccc3n2C)cc1	PHOSPHO1 block 94
COc1cc([N+](=O)[O-])ccc1NC(=O)NCC1CCN(Cc2ccc(Cl)cc2)CC1	none
O=C(NCCCN=C1NS(=O)(=O)c2ccccc21)c1ccc(Cl)cc1	none
COc1ccc(-c2nnc(SCc3csc(N)n3)n2C)cc1	PHOSPHO1 block 73
Cc1csc(NC(=O)c2ccc(S(=O)(=O)N(C)c3ccccc3)cc2)n1	PHOSPHO1 block 86
CSc1ccc(S(=O)(=O)N2CCC(C(=O)NC3CC3)CC2)cc1	none
CCc1ccc(NC(=O)CC2C(=O)N(c3ccc(C)cc3)C(=O)N2CCc2ccncc2)cc1 (stereo unspecified)	none
Cc1ccccc1Nc1nnc(SCC(=O)NC(=O)NCc2ccco2)s1	PHOSPHO1 block 82
Cc1ccc(Nc2nnc(SCC(=O)NCc3ccco3)s2)cc1	PHOSPHO1 block 74 (no result: proCasp7 act, UBC13 polyUb, procasp3 activ, IDE cell inh)
CN(C)c1ccc(NC(=O)c2ccc(COc3cccc(Cl)c3)o2)cc1	PHOSPHO1 block 92
O=C(Cc1cccc2ccccc12)NCC(=O)N1CCN(Cc2cccc(C(F)(F)F)c2)CC1	none (no result: PHOSPHO1 block)
COc1ccc2nc(NC(=O)CSc3nc(C)cc(=O)[nH]3)sc2c1	PHOSPHO1 block 74
CCn1c(COc2cccc(C)c2C)nnc1SCC(=O)N1CCN(c2ccc(OC)cc2)CC1	PHOSPHO1 block 74
CN(CCc1ccccn1)C1CCCN(S(=O)(=O)c2ccc(F)c(Cl)c2)C1 (stereo unspecified)	none
O=[N+]([O-])c1ccc(Cl)c(/C=N/n2c(C3CCCCC3)n[nH]c2=S)c1	PHOSPHO1 block 103
FC(F)(F)c1nc2ccccc2n2c(-c3ccc(Cl)cc3)nnc12	none
Cc1cc(C(=O)CSc2nnc3c(Cl)cc(Cl)cn23)c(C)n1C	none
Cn1c(CN2CCOCC2)nnc1SCC(=O)Nc1ccc([N+](=O)[O-])cc1O	IDE cell activ 23.7
O=S1(=O)N=C(SCCO)c2ccccc21	PHOSPHO1 block 92
C/C=C1\COC(C(=O)NCc2ccccc2)(C(F)(F)F)C=C1C=C1CCCCC1 (stereo unspecified)	none (no result: PHOSPHO1 block)
COc1ccc(N(CC(=O)N2CCN(C)CC2)S(=O)(=O)c2cc(C)ccc2OC)cc1Cl	none
CCOc1ccccc1Nc1nc(-c2sc(NC(=O)c3ccco3)nc2C)cs1	none
CC(SC1=NCCN1S(=O)(=O)c1ccccc1)c1ccccc1 (stereo unspecified)	PHOSPHO1 block 61
CCN(Cc1ccncc1)C(=O)c1cc(COc2c(F)cccc2F)on1	none
Cc1nn(C2CCS(=O)(=O)C2)c2nc(C3CC3)cc(C(=O)Nc3ccc(C(N)=O)cc3)c12 (stereo unspecified)	none (no result: proCasp7 act, procasp3 activ, IDE cell inh, PHOSPHO1 block)
O=C(NCCS(=O)(=O)NCc1ccccn1)c1ccccc1	none (no result: PHOSPHO1 block)
COc1nc(-c2ccc(Cl)cc2)ccc1-c1noc(-c2ccco2)n1	PHOSPHO1 block 80
CCOc1ccc(-c2nnc(SCC(=O)Nc3ccc4c(c3)c3ccccc3n4CC)n2N)cc1	PHOSPHO1 block 79
